Data taken from ChEMBL document CHEMBL3044956, “Nematicidal and antifungal activities of annonaceous acetogenins from Annona squamosa against various plant pathogens” (J Agric Food Chem, 2011).
Converted amounts (≈) assume the structure as drawn.

What was measured:
Rhizoctonia solani [1] = assay: In vivo antifungal activity against Rhizoctonia solani infected rice seedlings assessed as control of rice sheath blight disease development at 5 ug/ml treated 1 day before spore inoculation measured 3-7 days after inoculation; type: functional
Summary of the method: (§1)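 Potted seedlings sprayed to runoff with material dissolved in MeOH and diluted in 0.025% Tween 20 (5% MeOH); controls got the Tween/MeOH solution alone. Inoculated with spores or mycelial suspension 1 day later. Infected leaf or sheath area rated 3–7 days after inoculation; % control = 100(A−B)/A. Randomized complete block design, three replicates, run in duplicate; Tukey HSD.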

Rhizoctonia solani [2] = assay: In vivo antifungal activity against Rhizoctonia solani infected rice seedlings assessed as control of rice sheath blight disease development at 50 ug/ml treated 1 day before spore inoculation measured 3-7 days after inoculation; type: functional; summary of the method: as §1
Botrytis cinerea [3] = assay: In vivo antifungal activity against Botryotinia fuckeliana infected in tomato seedlings assessed as control of tomato gray mold disease development at 5 ug/ml treated 1 day before spore inoculation measured 3-7 days after inoculation; type: functional; summary of the method: as §1
Botrytis cinerea [4] = assay: In vivo antifungal activity against Botryotinia fuckeliana infected in tomato seedlings assessed as control of tomato gray mold disease development at 50 ug/ml treated 1 day before spore inoculation measured 3-7 days after inoculation; type: functional; summary of the method: as §1
[5] = system: Bursaphelenchus xylophilus; assay: Nematicidal activity against second juvenile stage (J2) of Bursaphelenchus xylophilus assessed as mortality at >0.33 ug/ml after 2 days by microtiter plate assay method (Beneficial crop Pine); type: functional
Summary of the method: (§2)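 Pine wood nematodes reared on B. cinerea mycelia on PDA for 7 days at 28 °C. J2s collected in 0.01% Triton X-100 water and tested in microtiter plates. Compounds in DMSO or MeOH, solvent ≤1%; solvent-only controls. Concentrations 0.004–1 μg/mL. Mortality Abbott-corrected; LC50 by probit. Two runs, three replicates each.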

[6] = system: Bursaphelenchus xylophilus; assay: Nematicidal activity against second juvenile stage (J2) of Bursaphelenchus xylophilus assessed as mortality after 2 days by microtiter plate assay method (Beneficial crop Pine); type: functional; conditions: 48 h; summary of the method: as §2
Meloidogyne incognita [7] = assay: Nematicidal activity against second juvenile stage (J2) of Meloidogyne incognita (root-knot nematode) assessed as mortality incubated in the dark at 28 degC after 1 day by light microscopy (benficial crop Tomato); type: functional; conditions: 24 h
Summary of the method: (§3)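 M. incognita eggs taken from infected tomato roots with hypochlorite and J2s hatched in Baermann funnels at 28 °C. J2s from the first 3 days kept in 0.01% Tween 20 water and used within 24 h. About 100 J2s per well; stock added 1:100 in DMSO or MeOH (≤1%). Plates kept shaking in the dark at 28 °C, scored by microscope at 1, 2 and 3 days. Mortality Abbott-corrected. Two runs, three replicates each.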

Meloidogyne incognita [8] = assay: Nematicidal activity against second juvenile stage (J2) of Meloidogyne incognita (root-knot nematode) assessed as mortality incubated in the dark at 28 degC after 2 days by light microscopy (benficial crop Tomato); type: functional; conditions: 48 h; summary of the method: as §3
Meloidogyne incognita [9] = assay: Nematicidal activity against second juvenile stage (J2) of Meloidogyne incognita (root-knot nematode) assessed as mortality incubated in the dark at 28 degC after 3 days by light microscopy (benficial crop Tomato); type: functional; conditions: 72 h; summary of the method: as §3
Phytophthora infestans [10] = assay: In vivo antifungal activity against Phytophthora infestans zoospores infected tomato seedlings assessed as control of tomato late blight disease development at 10 ug/ml treated 1 day before spore inoculation measured 3 days after inoculation; type: functional; summary of the method: as §1
Phytophthora infestans [11] = assay: In vivo antifungal activity against Phytophthora infestans zoospores infected tomato seedlings assessed as control of tomato late blight disease development at 2 ug/ml treated 1 day before spore inoculation measured 3 days after inoculation; type: functional; summary of the method: as §1
Phytophthora infestans [12] = assay: Antifungal activity against Phytophthora infestans assessed as inhibition of zoospore germination incubated in the dark at 20 degC for 24 hr by light microscopy; type: functional, organism-based
Summary of the method: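 Zoospores released by chilling sporangia 1 h at 4 °C, then filtered to remove sporangia. Test solution in MeOH mixed 1:100 with the suspension (1% MeOH control), loaded onto hole-slide glasses and kept humid at 20 °C for 24 h in the dark. Germinated cells counted per hole by light microscope. Experiment repeated, mean ± SD.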

Blumeria hordei [13] = assay: In vivo antifungal activity against Blumeria graminis f. sp. hordei infected barley seedlings assessed as control of barley powdery mildew disease development at 250 ug/ml treated 1 day before spore inoculation measured 3-7 days after inoculation; type: functional; summary of the method: as §1
Colletotrichum coccodes [14] = assay: In vivo antifungal activity against Colletotrichum coccodes infected red pepper seedlings assessed as control of red pepper anthracnose development at 125 ug/ml treated 1 day before spore inoculation measured 3-7 days after inoculation; type: functional; summary of the method: as §1
Blumeria hordei [15] = assay: In vivo antifungal activity against Blumeria graminis f. sp. hordei infected barley seedlings assessed as control of barley powdery mildew disease development at 500 ug/ml treated 1 day before spore inoculation measured 3-7 days after inoculation; type: functional; summary of the method: as §1
Puccinia recondita [16] = assay: In vivo antifungal activity against Puccinia recondita infected wheat seedlings assessed as reduction in wheat leaf rust disease symptoms development at 250 ug/ml treated 1 day before spore inoculation measured 7 days after inoculation; type: functional; design: scale not given: the % may be the effect or the level left; summary of the method: as §1
Colletotrichum coccodes [17] = assay: In vivo antifungal activity against Colletotrichum coccodes infected red pepper seedlings assessed as control of red pepper anthracnose development at 250 ug/ml treated 1 day before spore inoculation measured 3-7 days after inoculation; type: functional; summary of the method: as §1
Rhizoctonia solani [18] = assay: In vivo antifungal activity against Rhizoctonia solani infected rice seedlings assessed as control of rice sheath blight disease development at 500 ug/ml treated 1 day before spore inoculation measured 3-7 days after inoculation; type: functional; summary of the method: as §1
Pyricularia oryzae [19] = assay: In vivo antifungal activity against Magnaporthe oryzae infected rice seedlings assessed as control of rice blast disease development at 250 ug/ml treated 1 day before spore inoculation measured 3-7 days after inoculation; type: functional; summary of the method: as §1
Phytophthora infestans [20] = assay: In vivo antifungal activity against Phytophthora infestans zoospores infected tomato seedlings assessed as control of tomato late blight disease development treated 1 day before spore inoculation measured 3 days after inoculation; type: functional, organism-based; summary of the method: as §1
Pyricularia oryzae [21] = assay: In vivo antifungal activity against Magnaporthe oryzae infected rice seedlings assessed as control of rice blast disease development at 500 ug/ml treated 1 day before spore inoculation measured 3-7 days after inoculation; type: functional; summary of the method: as §1
Rhizoctonia solani [22] = assay: In vivo antifungal activity against Rhizoctonia solani infected rice seedlings assessed as control of rice sheath blight disease development at 250 ug/ml treated 1 day before spore inoculation measured 3-7 days after inoculation; type: functional; summary of the method: as §1
Phytophthora infestans [23] = assay: Antifungal activity against Phytophthora infestans assessed as inhibition of sporangium germination incubated at 20 degC for 24 hr by light microscopy; type: functional, organism-based
Summary of the method: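 Sporangium germination: compounds serially diluted in MeOH (12500 to 391 μg/mL as stock series), sporangia incubated 24 h at 20 °C. About 100 sporangia per replicate scored for germination by light microscope. Experiment repeated, mean ± SD. IC50 by probit.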

Colletotrichum coccodes [24] = assay: In vivo antifungal activity against Colletotrichum coccodes infected red pepper seedlings assessed as control of red pepper anthracnose development at 500 ug/ml treated 1 day before spore inoculation measured 3-7 days after inoculation; type: functional; summary of the method: as §1
Botrytis cinerea [25] = assay: In vivo antifungal activity against Botryotinia fuckeliana infected in tomato seedlings assessed as control of tomato gray mold disease development at 500 ug/ml treated 1 day before spore inoculation measured 3-7 days after inoculation; type: functional; summary of the method: as §1
Botrytis cinerea [26] = assay: In vivo antifungal activity against Botryotinia fuckeliana infected in tomato seedlings assessed as control of tomato gray mold disease development at 125 ug/ml treated 1 day before spore inoculation measured 3-7 days after inoculation; type: functional; summary of the method: as §1
Puccinia recondita [27] = assay: In vivo antifungal activity against Puccinia recondita infected wheat seedlings assessed as reduction in wheat leaf rust disease symptoms development at 125 ug/ml treated 1 day before spore inoculation measured 7 days after inoculation; type: functional; design: scale not given: the % may be the effect or the level left; summary of the method: as §1
Blumeria hordei [28] = assay: In vivo antifungal activity against Blumeria graminis f. sp. hordei infected barley seedlings assessed as control of barley powdery mildew disease development at 125 ug/ml treated 1 day before spore inoculation measured 3-7 days after inoculation; type: functional; summary of the method: as §1
Botrytis cinerea [29] = assay: In vivo antifungal activity against Botryotinia fuckeliana infected in tomato seedlings assessed as control of tomato gray mold disease development at 250 ug/ml treated 1 day before spore inoculation measured 3-7 days after inoculation; type: functional; summary of the method: as §1
Pyricularia oryzae [30] = assay: In vivo antifungal activity against Magnaporthe oryzae infected rice seedlings assessed as control of rice blast disease development at 125 ug/ml treated 1 day before spore inoculation measured 3-7 days after inoculation; type: functional; summary of the method: as §1
Phytophthora infestans [31] = assay: Antifungal activity against Phytophthora infestans assessed as inhibition of radial mycelial growth at 11.11 to 900 ug/ml incubated at 20 degC for 5 to 7 days by poison plate assay; type: functional
Summary of the method: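 Poison-plate assay: material in MeOH added 1:100 to V8-agar at 50 °C, 2 mL per well of six-well plates, centre-inoculated with a 5 mm plug from the colony margin. Incubated at 20 °C until control growth reached the edge. Controls were 1% MeOH. Read as % inhibition of radial growth. Two runs, four replicates each. IC50 by probit.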

Puccinia recondita [32] = assay: In vivo antifungal activity against Puccinia recondita infected wheat seedlings assessed as reduction in wheat leaf rust disease symptoms development at 500 ug/ml treated 1 day before spore inoculation measured 7 days after inoculation; type: functional; design: scale not given: the % may be the effect or the level left; summary of the method: as §1
Rhizoctonia solani [33] = assay: In vivo antifungal activity against Rhizoctonia solani infected rice seedlings assessed as control of rice sheath blight disease development at 125 ug/ml treated 1 day before spore inoculation measured 3-7 days after inoculation; type: functional; summary of the method: as §1

OCC1=C[C@H](N[C@H]2C[C@H](CO)[C@@H](O[C@@H]3O[C@H](CO)[C@@H](O)[C@H](O)[C@H]3O)[C@H](O)[C@H]2O)[C@H](O)[C@@H](O)[C@@H]1O [VALIDAMYCIN]
Activity (Rhizoctonia solani [1]): 70% | Activity (Rhizoctonia solani [2]): 100%

N#Cc1c[nH]cc1-c1cccc2c1OC(F)(F)O2 [FLUDIOXONIL]
Activity (Botrytis cinerea [3]): 83% | Activity (Botrytis cinerea [4]): 100%

CCCCCCCCCC[C@H](O)[C@H]1CC[C@H]([C@H]2CC[C@H]([C@H](O)CCCCCCCCCCC3=C[C@H](C)OC3=O)O2)O1 (relative stereo) [REL-SQUAMOCIN-J]
mortality [5]: 100% | LC50 [6]: 0.025 µg/mL

CCCCCCCCCCCC[C@@H](O)[C@H]1CC[C@H]([C@H](O)CCCCCCCCCCCCC2=C[C@H](C)OC2=O)O1 (relative stereo) [REL-SOLAMIN]
LC50 [6]: > 1 µg/mL

O=C/C=C/c1ccccc1 [CINNAMALDEHYDE]
LC50 (Meloidogyne incognita [7]): 15.1 µg/mL (≈ 115 µM) | LC50 (Meloidogyne incognita [8]): 13.9 µg/mL (≈ 105 µM) | LC50 (Meloidogyne incognita [9]): 12.2 µg/mL (≈ 92.6 µM)

COc1ccc(C(=CC(=O)N2CCOCC2)c2ccc(Cl)cc2)cc1OC [DIMETHOMORPH]
Activity (Phytophthora infestans [10]): 100% | Activity (Phytophthora infestans [11]): 85%

CCCCCC[C@H](O)CCC[C@@H](O)[C@H]1CC[C@H]([C@H]2CC[C@H]([C@H](O)CCCCCCCCCCCCC3=C[C@H](C)OC3=O)O2)O1 (relative stereo) [REL-SQUAMOCIN]
IC50 (Phytophthora infestans [12]): 3.05 µg/mL (≈ 4.9 µM) | inhibition (Phytophthora infestans [12]): Dose-dependent effect | Activity (Blumeria hordei [13]): 0% | Activity (Colletotrichum coccodes [14]): 0% | Activity (Blumeria hordei [15]): 0% | Activity (Puccinia recondita [16]): 20% | Activity (Colletotrichum coccodes [17]): 0% | mortality [5]: 100% | Activity (Rhizoctonia solani [18]): 0% | Activity (Pyricularia oryzae [19]): 0% | Activity (Phytophthora infestans [20]): Dose-dependent effect | Activity (Pyricularia oryzae [21]): 50% | LC50 (Meloidogyne incognita [7]): > 100 µg/mL | Activity (Rhizoctonia solani [22]): 11.8% | IC50 (Phytophthora infestans [23]): 1.24 µg/mL (≈ 1.99 µM) | inhibition (Phytophthora infestans [23]): Dose-dependent effect | Activity (Colletotrichum coccodes [24]): 0% | LC50 (Meloidogyne incognita [8]): > 100 µg/mL | Activity (Botrytis cinerea [25]): 0% | Activity (Botrytis cinerea [26]): 0% | Activity (Puccinia recondita [27]): 0% | LC50 (Meloidogyne incognita [9]): 54.9 µg/mL (≈ 88.1 µM) | Activity (Blumeria hordei [28]): 0% | Activity (Botrytis cinerea [29]): 0% | Activity (Pyricularia oryzae [30]): 0% | growth inhibition (GI) (Phytophthora infestans [31]): 31% | Activity (Puccinia recondita [32]): 83.3% | Activity (Rhizoctonia solani [33]): 0% | LC50 [6]: 0.006 µg/mL

CCCCCCCCCC[C@@H](O)[C@H]1CC[C@H]([C@H](O)CCCCCCCCCCCCCCC2=C[C@H](C)OC2=O)O1 (relative stereo) [REL-ANNOTEMOYIN-1]
LC50 [6]: 0.947 µg/mL
